# Assay outcomes as filed in PubChem.
# M5 PAM: potentiates acetylcholine response at human M5 receptor; activation, % at 3 µM; actives 0.3% (n = 360,000); CHO-K1 hM5, Fluo-8 calcium, ACh EC20 PAM; 0% = ACh EC20, 100% = ACh EC100; P08912;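 active = activation above the run cutoff, the mean activation of all test compounds plus 3 SD, cut at about 18% in these data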
#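 Test system: CHO-K1 hM5 cells / Doses: single-point, 3 µM nominal / Times: Post-acetylcholine fluorescence recording 140 s / Technique: Fluo-8 calcium fluorescence / Measure: Max/basal fluorescence ratio as % of EC20–EC100 ACh window / Benchmarks: low control EC20 acetylcholine (0%), high control EC100 acetylcholine (100%) / Replicates: one well per compound, no replicates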
# M4 ag: agonists of human muscarinic M4 receptor (CHRM4). P08173. CHO-K1 hM4/Gqi5, Fluo-8 calcium fluorescence; vehicle 0%, full acetylcholine response 100%. activation, % at 3 µM. actives 0.14% (n = 360,000). AID 624127;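 active = activation above the run mean over all test wells plus 3 SD, cut at about 32% in these data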;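 also: peak over basal fluorescence ratio per well then scaled between controls; 0% = DMSO wells and 100% = acetylcholine at EC100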
# Target sequence (P08173 whole entry, looked up): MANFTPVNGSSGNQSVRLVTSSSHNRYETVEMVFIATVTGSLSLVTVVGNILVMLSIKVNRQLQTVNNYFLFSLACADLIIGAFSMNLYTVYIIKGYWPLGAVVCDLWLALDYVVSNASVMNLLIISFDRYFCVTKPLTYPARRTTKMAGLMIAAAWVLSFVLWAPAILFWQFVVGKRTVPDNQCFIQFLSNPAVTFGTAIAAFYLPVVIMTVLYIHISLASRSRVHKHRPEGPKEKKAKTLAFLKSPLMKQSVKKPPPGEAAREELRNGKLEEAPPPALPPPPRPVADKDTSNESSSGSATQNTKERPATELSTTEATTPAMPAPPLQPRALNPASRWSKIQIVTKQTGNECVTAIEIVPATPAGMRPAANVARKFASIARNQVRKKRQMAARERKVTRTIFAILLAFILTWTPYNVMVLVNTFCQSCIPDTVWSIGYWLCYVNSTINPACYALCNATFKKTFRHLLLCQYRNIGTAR
# CHRM5 antagonist: antagonists of human muscarinic M5 receptor (CHRM5). P08912. CHO-hM5 cells, Fluo-8 calcium fluorescence, ACh EC80. inhibition, % at 3 µM. actives 0.59% (n = 360,000). AID 624040;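 active = inhibition above a per-plate cutoff, the mean of that plate's test compounds plus 3 SD, cut at about 27% in these data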;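 also: 0% = acetylcholine EC80 with DMSO and 100% = DMSO without agonist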
# M5 ag: CHRM5 agonism in calcium assay; actives 0.19% (n = 360,000); P08912; CHO-K1 hM5 cells, Fluo-8 calcium fluorescence; 0% DMSO wells, 100% maximal acetylcholine response; activation, % at 3 µM;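 active = activation above the run's mean over test compounds plus 3 SD, cut at about 23% in these data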;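 also: signal is peak over basal fluorescence ratio across the kinetic read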
# M4 antag: antagonists of human muscarinic M4 receptor (CHRM4) | P08173 | CHO-hM4 cells, ACh EC80, Fluo-8 calcium fluorescence | actives 0.73% (n = 360,000) | AID 624125 | inhibition, % at 3 µM;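 active = inhibition above its plate's cutoff, the mean inhibition of sample wells plus 3 SD, cut at about 27% in these data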;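 also: 0% = acetylcholine EC80 with DMSO and 100% = DMSO without agonist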
# M4 PAM: positive allosteric modulators of human muscarinic M4 receptor; CHO-K1 hM4/Gqi5, Fluo-8 calcium fluorescence, ACh EC20; 0% = ACh EC20, 100% = maximal ACh; actives 0.4% (n = 360,000); AID 624126; P08173; activation, % at 3 µM;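 active = activation above its plate's cutoff, the mean activation of sample wells plus 3 SD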
# An asterisk follows results filed as active. Compounds with a hit are over-represented: about 1.9% of the library has one in this group of screens.
SMILES,M5 PAM,M4 ag,CHRM5 antagonist,M5 ag,M4 antag,M4 PAM
CC(O)(c1ccc(F)c(F)c1)c1nc(-c2cc3ccccc3o2)cs1 (stereo unspecified),-11.8,5.7,7.0,1.4,12.7,-4.4
COc1ccc(NC(=S)NCCN2CCOCC2)c(OC)c1,2.4,0.6,-6.5,-3.0,-4.7,16.1*
Cc1onc(-c2c(F)cccc2Cl)c1C(=O)OCC(=O)Nc1cccc(S(=O)(=O)N(C)C)c1,0.2,13.7,5.1,-1.3,-20.6,0.1
Cc1cccc(C)c1NC(=O)C1(C)CSCC(=O)N1CCc1ccccc1 (stereo unspecified),1.5,4.4,-0.2,1.3,-2.9,0.6
Cc1nc(C(F)(F)F)c(C(=O)O)cc1-c1nc(-c2ccccc2)cs1,-3.8,-0.9,10.5,-1.7,13.1,-7.5
CCC(=O)c1ccc(OCC(=O)Nc2cccc(S(=O)(=O)N3CCCCCC3)c2)cc1,-31.3,26.1,28.9*,5.1,25.1,-13.3
COc1ccc(CCNC(=O)c2cccc(S(=O)(=O)NC(C)c3ccccc3)c2)cc1 (stereo unspecified),-11.2,4.5,16.8,2.2,-7.1,11.4
CCN(CC(=O)Nc1cc(C)on1)CC(=O)Nc1ccccc1C(F)(F)F,8.1,1.9,-15.7,4.3,0.0,8.5
Cn1cnc([N+](=O)[O-])c1S(=O)(=O)Oc1ccc(Cl)cc1,-13.8,2.9,26.3,-2.7,27.8*,-8.6
COc1ccc(OC)c2[nH]c(=O)c(CCNC(=O)c3ccc(S(=O)(=O)N(C)C)cc3)cc12,2.7,3.6,15.6,1.6,10.6,27.8*
O=c1[nH]ccc2c(O)cccc12,-16.1,0.4,6.8,32.4*,-1.8,3.6
Cc1ccc(S(=O)(=O)N2CCN(C(=O)n3ccnc3)CC2)cc1,6.0,0.9,-0.6,-0.4,-4.7,1.9
N#C/C(=C\c1ccccn1)c1nc2ccccc2s1,-20.4,19.6,17.4,43.7*,17.5,-10.1
C[C@@H]1CN([C@@H](C)CO)C(=O)CCCn2nncc2CO[C@H]1CN(C)C(=O)c1ccncc1,1.0,0.9,-4.0,2.0,0.4,-4.8
C=CCNC(=O)c1ccc(CN2CCC(Cc3ccccc3)CC2)cc1,-18.6,2.2,-5.5,-23.1,28.2*,-16.4
OC1CC2CCC(C1)N2CCCN1c2ccccc2Sc2ccc(Cl)cc21 (stereo unspecified),-40.4,15.8,25.9,-8.8,36.6*,-17.3
CCOC(=O)C1=C(C)N=C2c3ccccc3C(=O)C2C1c1ccc(Cl)cc1 (stereo unspecified),-3.1,6.1,0.5,-1.9,5.6,-6.5
CCn1c(SCC(=O)N/N=C/c2ccccc2OCC(=O)O)nnc1-c1ccc(C)cc1,25.8*,7.2,37.4*,7.2,15.0,2.2
CCc1ccc(C(=O)Nc2ccc3c(c2)n(C)c(=O)n3C)cc1,23.6*,0.8,-17.7,2.0,-5.5,-3.9
O=C(/C=C/c1ccccc1)NC(NC(=S)Nc1cc(Cl)ccc1Cl)C(Cl)(Cl)Cl (stereo unspecified),-15.9,10.6,51.2*,1.6,14.6,-7.7
Cn1nc(CC(=O)Nc2ccc3c(c2)OCCO3)c2ccccc2c1=O,-7.6,8.5,32.4*,5.6,16.0,2.6
O=C(NCCc1ccccc1)c1ccc(Cl)cc1[N+](=O)[O-],-6.5,1.5,8.2,-2.7,7.8,0.3
COC(=O)c1sccc1NC(=O)Nc1ccc(Cl)c(Cl)c1,-12.1,3.9,17.4,-0.7,27.6*,-18.8
Cc1noc(C)c1S(=O)(=O)Nc1ccc(C(=O)N2CCc3ccccc3C2)cc1,19.8*,2.8,-18.4,-1.7,-1.2,-1.1
Cc1ccc(CSCC(=O)Nc2ccccc2C(=O)O)cc1,7.5,-0.7,-6.1,4.3,-4.4,15.0*
SMILES,M5 PAM,M4 ag,CHRM5 antagonist,M5 ag,M4 antag,M4 PAM
COC(=O)[C@H](Cc1ccccc1)NC(=O)NCCc1ccc(F)cc1,-25.5,1.3,30.0*,-6.1,-2.1,0.7
CC1Oc2ccccc2N(CC(=O)N2CCCc3ccccc32)C1=O (stereo unspecified),4.4,3.1,-5.3,-5.4,-6.6,-0.3
CCCCNc1c(-c2cccc(-c3ccc(OC)cc3)c2)nc2ccc(C)cn12,-39.1,22.4,34.3*,-4.6,51.7*,-13.8
CC1CCN(C(=O)c2cccc(S(=O)(=O)N3CCCCC3)c2)CC1,-3.9,2.6,-4.7,2.4,-11.3,8.7
C#CCNC(=O)c1csc([C@@H]2O[C@H](CO)[C@@H](O)[C@H]2O)n1,-6.4,0.8,14.1,2.0,2.6,3.5
COC(=O)c1ccc(S(=O)(=O)N2CCCN(Cc3ccccc3)CC2)n1C,0.1,1.8,3.5,-5.8,-8.1,-6.1
Cc1cc(C)c2c(N)c(C(=O)NN)sc2n1,1.4,0.5,7.5,0.1,-4.4,-0.4
COc1cc([N+](=O)[O-])cc2sc(NC(=O)C3CC3)nc12,0.6,0.4,7.0,-3.6,-6.6,6.7
CCOC(=O)C1(C)CCCN1C(=O)c1ccc(N(C)C)cc1 (stereo unspecified),0.0,0.3,-2.5,1.0,-12.6,0.1
Cc1sc2ncnc(N3CCN(CCOc4ccc(Cl)cc4)CC3)c2c1C,-25.1,12.1,32.2*,2.9,11.3,0.2
CCN1CCN(Cc2ccc(NC(=O)c3ccc(C)c(NC(=O)c4ccnnc4)c3)cc2C(F)(F)F)CC1,0.5,1.8,-0.3,0.6,-0.1,16.6
COc1ccccc1-c1sc2cc3c(cc2c1-c1ccc(OCCN2CCCCC2)cc1)OCO3,-12.3,6.8,6.8,-5.5,34.8*,0.1
CCC1Nc2ncnc(N3CCOCC3)c2N(Cc2ccc(Cl)cc2)C1=O (stereo unspecified),-2.6,2.3,14.3,-1.6,9.1,24.1*
O=C1NC2(CCCCCC2)C(=O)N1Cc1c(F)cccc1Cl,-2.9,1.6,7.2,-4.9,30.6*,-14.4
C/C(=N/Nc1ncc(Br)cn1)c1ccc([N+](=O)[O-])cc1,5.0,-1.6,4.8,-2.6,0.5,-0.8
CCN(C1CCCCC1)S(=O)(=O)c1ccc(S(=O)(=O)NCc2ccncc2)cc1,-25.8,24.6,29.1*,11.3,23.7,-12.9
O=C(CN1CCN(c2ccccc2)CC1)Nc1ccc2c(c1)CCC2,-0.5,1.2,-5.2,-3.4,-6.3,20.5*
CCn1c(C)c(C)c2cc(C(=O)NCCc3ccco3)ccc21,16.0,0.9,-23.2,-2.4,0.8,18.2*
O=C1NC(=Nc2ccccc2)S/C1=C\c1cccnc1,-6.5,2.2,21.5,0.8,-3.9,-1.0
